Bioassay records: PubChem, several laboratories
This is one part of a sample in which hits are shown more often than they occur.
UPR CHOP act = apoptotic UPR (CHOP) activation; CHO-CHOP luciferase reporter, luminescence; percent of tunicamycin response over DMSO baseline; AID 449763; activation, % at 10 µM; 0.34% of 330,000 active;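 active = at 10 µM dose, activation of 40% or more, normalized to positive control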;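 note: 100% = tunicamycin at 10 µg/mL and 0% = DMSO alone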
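System: CHO-CHOP luciferase reporter cell line | Buffer or medium: F12 medium containing 10% fetal bovine serum | Doses: One dose, 10 µM in 0.5% DMSO | Times: 6 h compound exposure at 37 °C after overnight seeding | Signal: Luciferase luminescence | Read-out: % activation vs tunicamycin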
L major viab = inhibitors of Leishmania major promastigote growth. Leishmania major promastigotes, resazurin fluorescence viability. inhibition, % at 10 µM. 9% of 200,000 active; in the data active = inhibition above about 50%;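 note: promastigotes grown with compound for 44 hours at 28 °C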
CHOP inh = CHOP inhibition in unfolded protein response; CHO-K1 CHOP-promoter luciferase, tunicamycin-induced, 15-18 h; inhibition, % at 10 µM; 3.8% of 220,000 active;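 active = compounds that reduced the stress-induced luciferase reporter signal by more than about 70% of percent inhibition, limit read from the data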;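 note: 0% = tunicamycin plus vehicle and 100% = wells without tunicamycin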
T cruzi repl = blocks replication of Trypanosoma cruzi. T. cruzi beta-gal in NIH3T3, luminescence, 90 h. inhibition, % (test concentration not listed). 1.4% of 300,000 active. AID 1885;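 active = mean inhibition across valid replicates above about 55%, limit read from the data; inconclusive = mean below that limit but half or more replicates reach it; inactive = mean below it, under half of replicates reach it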;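 note: signal also drops with host cell toxicity which is not excluded here; 0% = plate median of DMSO wells and 100% = zero luminescence signal; higher percent means less beta-gal luminescence so fewer parasites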
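Material: NIH/3T3 host cells with β-galactosidase reporter T. cruzi; Input: 5,000 host fibroblasts per well; Medium: DMEM, 2% fetal bovine serum; Compound: 50 nL DMSO compound solution per well; Schedule: 3 h host attachment, then at least 90 h co-culture; Detection: luminescent β-galactosidase signal after 60 min lysis.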
UPR XBP1 act = adaptive UPR (XBP1) activation | CHO-XBP1 luciferase reporter, IRE1-XBP1 UPR activation, luminescence; percent of tunicamycin response, DMSO as zero | activation, % at 20 µM | 0.33% of 330,000 active | AID 463104;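 active = versus positive control, 20 µM dose yields 30% or more activation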;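 note: 100% = tunicamycin at 10 µg/mL and 0% = DMSO only wells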
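Signal: luciferase luminescence; Assay system: CHO-XBP1 luciferase reporter cells; Amount: one thousand reporter cells per well; Dosing: 20 µM single concentration, DMSO 1%; Benchmarks: high control tunicamycin 10 µg/mL final, low control DMSO vehicle only; Schedule: 6 h compound exposure at 37 °C, 5% CO2; Evaluation: percent activation relative to tunicamycin reference.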
Dynein cargo inh = dynein cargo transport inhibition; 3617.4 mouse cells, GR-EGFP nuclear translocation imaging; test concentration mostly 20 µM; stimulated with dexamethasone, 1 µM; stronger effect = lower value; z-score, hits read low; 0.47% of 220,000 active; AID 1381;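 active = plate z-score of nuclear minus cytoplasmic receptor signal below a set negative limit, without overly bright fluorescence or cell loss, cut at about -3.5 in these data, passing the limit was not always enough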;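 note: z-score of nuclear minus cytoplasmic ring GR-EGFP intensity difference per well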
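medium = tetracycline-free induction medium containing charcoal-stripped FBS | also added = 1.0 µM final dexamethasone stimulus | schedule = 48 h induction, 1 h compound, 30 min dex at 37 °C | technique = fixed, Hoechst-stained cells imaged at 10x for EGFP | measure = GR-EGFP nuclear translocation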
Starred values were filed as active, the others as inactive; ? = inconclusive; nt = no result shown.

SMILES	UPR CHOP act	L major viab	CHOP inh	T cruzi repl	UPR XBP1 act	Dynein cargo inh
COc1ccc(NC(=O)c2ccc(C)cc2)c(OC)c1	7	-2	8	1	-1	0.42
CCN1CCN(c2ccc(S(=O)(=O)N3CCOCC3)cc2NC(=O)c2sccc2C)CC1	0	nt	nt	52	0	nt
Cc1ccc(C(=O)c2cccc(N)c2)cc1C	-7	-5	79*	3	-6	1.6
O=C1C(Nc2cccc(O)c2)=C(N2CCCCC2)C(=O)c2ccccc21	5	98*	-19	-14	-1	-0.91
CCCc1ccc(S(=O)(=O)NCc2nnc(SC)n2C)cc1	-1	nt	nt	6	2	nt
COc1ccc(C(=O)NCC(=O)N2CCN(C(=O)c3ccco3)CC2)cc1[N+](=O)[O-]	0	nt	nt	nt	-1	nt
O=C(NCc1ccncc1)C(=O)NCC(c1ccco1)N1CCN(c2ccccc2F)CC1 (configuration not stated)	2	52*	14	8	-3	-0.63
COc1ccc(C(=O)c2coc3ccc(O)c(CN4CCCC4)c23)cc1	3	7	37	-13	-3	-1.2
CCC1(c2ccc(F)cc2)NC(=O)N(CC(=O)Nc2cc(C)on2)C1=O (configuration not stated)	-2	nt	nt	nt	-4	nt
Cn1c(-c2ccccc2)cnc1SCC(=O)N1CCCc2ccccc21	2	77*	19	12	7	-0.083
c1ccc2nc(-c3nc4ccccc4o3)ccc2c1	-8	-5	71*	-2	-4	-1.3
O=C(Nc1nc2ccc(S(=O)(=O)N3CCCCC3)cc2s1)c1ccncc1	0	2	-5	17	-1	0.023
CC(C)c1cc(NCC2CCCO2)n2c(nc3ccccc32)c1C#N (configuration not stated)	1	57*	5	37	-1	-0.58
Nc1nnc(Cc2ccc(Cl)cc2Cl)s1	2	-4	8	-3	-1	-0.9
CCc1ccc(OCc2nnc(NC(=O)c3cccs3)s2)cc1	0	-7	72*	-54	-2	-0.64
COc1ccc(N=Nc2n(C)c3ccccc3[n+]2C)cc1	nt	nt	63	64*	nt	2.2
COc1ccc2nc(NC(=O)CN(C)S(=O)(=O)c3cccs3)sc2c1	-1	47	54	11	-4	0.85
O=Cc1cn(-c2ccccc2)nc1-c1ccccc1	6	nt	nt	-4	1	nt
COc1ccc(Cl)cc1-c1nc(-c2ccc(NC(=O)c3ccncc3)cc2)no1	-1	16	nt	-4	0	0.6
c1cc2c(cc1CN1CCOCC1)OCO2	-3	0	9	-9	1	-0.24
COc1ccccc1OCCN1C(=O)S/C(=C\c2ccco2)C1=O	1	55*	25	14	0	0.47
O=S(=O)(c1ccc(Cl)cc1)N1CCN(Cc2c[nH]c3ccccc23)CC1	-1	52*	71*	-6	1	-0.4
CNC(=S)NCc1ccc2[nH]c(C)cc2c1	-2	-7	-17	-7	0	0.14
Cc1cc(N/N=C/c2c(O)ccc3ccccc23)nc(-c2ccccc2O)n1	3	97*	33	-11	-4	-0.078
Cn1c(Cc2cccc3ccccc23)nnc1SCC(=O)N1CCN(c2ccccc2)CC1	-2	58*	34	-2	2	-0.44
O=C(NCc1ccc2c(c1)OCO2)c1ccc(CS(=O)(=O)Cc2cccc(Cl)c2)o1	-4	79*	29	20	-2	0.03
Cc1cccc(-n2c(O)c(C=NC3CCS(=O)(=O)C3)c3ccccc3c2=O)c1C (configuration not stated)	1	nt	20	-5	-1	1.3
CCc1cc(C(=O)N=Nc2c(O)[nH]c3c(Br)cc(Br)cc23)c2ccccc2n1	-1	0	51	4	1	0.43
CCn1cnc2sc(-c3ccccc3)cc2c1=O	5	4	-6	-7	7	0.027
CC(C)c1ccc(NC(=O)NC2CCN(CC(=O)Nc3cccc4ccccc34)CC2)cc1	-3	58*	45	56*	-2	0.47
